Measurements published in the M2OR odorant receptor database.

Biological target: T1, UniProt E9QAT7
T1 sequence (whole entry): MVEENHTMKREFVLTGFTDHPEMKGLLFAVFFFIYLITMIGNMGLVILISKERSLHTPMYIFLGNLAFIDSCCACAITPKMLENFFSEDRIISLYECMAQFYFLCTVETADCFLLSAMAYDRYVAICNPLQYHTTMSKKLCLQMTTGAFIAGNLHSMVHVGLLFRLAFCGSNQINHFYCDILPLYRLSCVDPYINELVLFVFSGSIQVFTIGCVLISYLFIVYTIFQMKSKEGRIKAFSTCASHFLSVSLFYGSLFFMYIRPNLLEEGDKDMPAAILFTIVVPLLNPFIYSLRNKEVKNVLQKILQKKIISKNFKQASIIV
Conditions: stereoisomer not certain
How it was run: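 Assay methods differ from source to source, frequently being transient luciferase assays in mammalian cell lines. For each receptor–molecule pair, the label responsive (active) applies when the original authors judged the measured signal statistically different from baseline, and non-responsive (inactive) applies otherwise.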

Odorant receptor agonist call, inactive:
CC(=O)c1nccnc1C
CC1CCc2nccnc21 (centres undefined)
Cc1nccnc1C
C=Cc1cnccn1
CCc1nccnc1C(C)=O
COC1=C(C)OC(C)C1=O (centres undefined)
Cc1cnc(C)cn1
CCc1nccnc1C
CC(=O)c1cnccn1
Cc1cnccn1
COc1nccnc1CC(C)C

Odorant receptor agonist call, active:
Cc1cnc(C)c(C)n1
CCc1cnc(C)c(C)n1
Cc1cncc(C)n1
